GalR3 antag: human GalR3 antagonism. HEK293 GalR3-CNG cAMP membrane potential fluorescence; galR3 body fused to GalR1 C-terminus. inhibition, % at 3 µM. actives 0.44% (n = 360,000). AID 651719;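 active = inhibition above the screen-wide average plus 3 SD, cut at about 13% in these data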;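 also: forskolin and galanin both at EC90 stimulate the cells; cAMP rise reported by CNG channel membrane potential dye signal; 0% = forskolin plus galanin with DMSO and 100% = forskolin alone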
Target sequence (O60755 1-299 limits assumed): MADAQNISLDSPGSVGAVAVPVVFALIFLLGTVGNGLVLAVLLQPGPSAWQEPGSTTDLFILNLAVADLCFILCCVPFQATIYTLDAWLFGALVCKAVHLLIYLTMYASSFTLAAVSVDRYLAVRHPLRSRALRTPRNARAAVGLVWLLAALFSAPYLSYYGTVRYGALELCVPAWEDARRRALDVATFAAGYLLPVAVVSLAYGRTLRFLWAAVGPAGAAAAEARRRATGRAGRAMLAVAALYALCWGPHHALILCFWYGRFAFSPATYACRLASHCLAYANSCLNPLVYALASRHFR
Env fusion inh: blocks HIV Env-driven cell-cell fusion | inhibition, % at 12.3 µM | HeLa-JRFL Env/CEM21 cell fusion, luciferase | actives 1.1% (n = 360,000);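 active = mean replicate inhibition score of at least 50 and every replicate individually at or above 50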;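 also: 0% = plate neutral controls and 100% = maraviroc near 300 nM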
NR2E3 ag-1: activates human NR2E3 receptor | Q9Y5X4 | CHO-S Gal4-NCOR/VP16-NR2E3 two-hybrid, luciferase | inhibition of corepressor binding, % at 3.98 µM | actives 0.35% (n = 360,000);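 active = inhibition above the mean of all tested compounds plus 3 SD, cut at about 70% in these data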;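 also: 0% = DMSO with NR2E3 transfected cells and 100% = cells lacking NR2E3 construct; higher means lower luciferase signal from less NR2E3 corepressor binding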
Target sequence (Q9Y5X4 whole entry, looked up, the tested form may be a part): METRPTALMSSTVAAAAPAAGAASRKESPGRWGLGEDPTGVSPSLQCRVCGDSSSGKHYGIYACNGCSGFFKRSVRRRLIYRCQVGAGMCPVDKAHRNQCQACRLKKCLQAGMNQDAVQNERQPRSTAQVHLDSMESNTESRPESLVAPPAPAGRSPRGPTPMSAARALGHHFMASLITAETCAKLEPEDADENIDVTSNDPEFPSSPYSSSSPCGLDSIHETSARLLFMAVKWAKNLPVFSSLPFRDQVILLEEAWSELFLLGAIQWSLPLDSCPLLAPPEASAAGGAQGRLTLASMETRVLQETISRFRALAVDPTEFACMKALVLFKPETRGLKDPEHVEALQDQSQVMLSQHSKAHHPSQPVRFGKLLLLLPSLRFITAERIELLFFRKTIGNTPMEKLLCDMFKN
V-ATPase pHluor: regulators of yeast V-ATPase proton transport; S. cerevisiae, pHLuorin cytosolic pH fluorescence; response, % at 10 µM; actives 0.37% (n = 350,000); in the data active = response mostly above about 7.3%, no sharp cut-off; inactive = mostly below about 5.4%; also: actives read high
NR2E3 ag-2: NR2E3 (human) agonism. GST-NR2E3/biotin-RetCOR TR-FRET, 1536-well. inhibition of corepressor binding, % at 4.78 µM. actives 0.12% (n = 320,000);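 active = percent inhibition above the cutoff of mean plus 3 SD of all tested compounds, set per screening campaign, cut at about 20% in these data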;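 also: 0% = DMSO wells and 100% = biotin wells as full block of FRET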
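Material: NR2E3–RetCOR corepressor complex / Amount: 1.35 nM GST-NR2E3 / Medium: Tris pH 7.5 / Compound: single nominal compound dose of 4.8 µM / Incubation: 5 h at 4 °C / Technique: TR-FRET, Eu(K)-anti-GST donor, streptavidin-D2 acceptor, ex 340, em 617/671 nm / Read-out basis: percent loss of FRET ratio relative to control wells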
FXN GAA850 act: increases GAA850 frataxin promoter reporter activity; HEK293 lucGAA850 FXN promoter luciferase reporter, 24 h; percent of 10 µM SAHA response; activation, % at 6 µM; actives 0.56% (n = 360,000); AID 540364;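 active = activation above the average of all compounds screened plus 3 SD, cutoff fixed separately per campaign, cut at about 7.5% in these data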;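 also: 0% = DMSO wells and 100% = 10 µM SAHA wells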
GAA30 FXN cntr: GAA30 FXN promoter activation counter-screen; HEK293 lucGAA30 FXN promoter luciferase, 24 h; DMSO = 0%, 5 µM ipriflavone = 100%; actives 66% (n = 1,900); shares compounds with FXN GAA850 act; activation, % at 6 µM;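 active = mean activation above the mean of solvent-only control wells plus 3 SD, cut at about 22% in these data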;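 also: counterscreen of GAA850 promoter hits where activity marks nonselective or luminescence artifacts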
FXN GAA850 conf: confirmation of GAA850 frataxin (FXN) promoter activators | shares compounds with FXN GAA850 act | HEK293 lucGAA850 FXN promoter luciferase reporter, 24 h; 100% = activation by SAHA | activation, % at 6 µM | actives 86% (n = 1,900) | AID 588351;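 active = mean activation above a set limit taken from the primary screen, cut at about 8% in these data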;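 also: 0% = DMSO wells and 100% = 10 µM SAHA wells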
* = called active by the depositor; . = not tested or not shown; [ ] = dose if it differs, or a comment. This is a sample that favours compounds with a hit; in the whole collection about 2.2% have one here.

SMILES	GalR3 antag	Env fusion inh	NR2E3 ag-1	V-ATPase pHluor	NR2E3 ag-2	FXN GAA850 act	GAA30 FXN cntr	FXN GAA850 conf
O=C(C[C@H]1CC[C@H]2[C@@H](COC[C@H](O)CN2S(=O)(=O)c2ccccc2)O1)NCCN1CCCCC1	.	6[16.7 µM]	.	.	.	.	.	.
NCC[C@H]1CC[C@@H](NC(=O)CCN2CCCCC2)[C@H](CO)O1	.	-5[16.7 µM]	.	.	.	.	.	.
Cc1ccc(S(=O)(=O)N(C)C[C@@H]2Oc3ccc(NS(=O)(=O)c4ccccc4)cc3CC(=O)N([C@@H](C)CO)C[C@@H]2C)cc1	.	-10[16.7 µM]	.	.	.	.	.	.
CCOC(=O)c1cn2c(C)cccc2n1	-3	-8	-6	0	1	2	.	.
COc1cc2sc3cc(NCc4ccc(C)o4)ccc3c(=O)c2cc1OC	-4	-96	-54	2	.	11*	109*	35*
COc1cc2sc3cc(NCC[C@@H]4CCCN4C)ccc3c(=O)c2cc1OC	-2	-155	-48	-4	.	9.9*	83*	42*
C(=N\Nc1ccccn1)/c1c[nH]c2ccccc12	-4	-23	-68	1	1	7.7*	76*	36*
O=C(C[C@@H]1CC[C@H]2[C@@H](COC[C@H](O)CN2C(=O)c2ccncc2)O1)NC1CCC1	.	-15[16.7 µM]	.	.	.	.	.	.
O=C(COc1ccc(-c2nnc(N3CCCCC3)c3ccccc23)cc1)N1CCCCC1	0	.	7	0	-2	3	.	.
Cc1noc(C)c1NC(=O)N(C)C[C@@H]1OCCCC[C@H](C)Oc2ccc(NC(=O)Cc3ccccc3)cc2C(=O)N([C@H](C)CO)C[C@@H]1C	.	-3[16.7 µM]	.	.	.	.	.	.
COc1ccc(C2N(c3ccc(Cl)cc3)C(=O)C3CCCN32)cc1 (stereo not given)	1	-17	-8	-2	3	13*	-5	3
COc1cccc(S(=O)(=O)N2C[C@@H](O)COC[C@H]3O[C@H](CC(=O)Nc4ccccc4)CC[C@@H]32)c1	.	5[16.7 µM]	.	.	.	.	.	.
COc1ccc(C2=CC(=O)N(Nc3ccccc3)C2=O)cc1	-6	-127	-9	.	-1	8.2*	25*	11*
N#Cc1c(-c2ccccc2)cc(C2CC2)nc1N	-2	14	-10	-11	3	8.3*	13	9.5*
Cc1ccc(NN2C(=O)C=C(c3ccc(Cl)cc3)C2=O)cc1	1	.	-23	8	-4	9.5*	-6	18*
O=C(O)c1ccc(N2C(=O)CC(N3CCC(c4nc5ccccc5[nH]4)CC3)C2=O)cc1 (stereo not given)	1	10	8	1	1	1	.	.
COc1ccc(N=C2SCC(=O)N2CCc2ccc(OC)c(OC)c2)cc1	0	23	0	1	0	0	.	.
C[C@H]1CN([C@@H](C)CO)C(=O)Cc2cc(N(C)C)ccc2O[C@@H]1CN(C)S(C)(=O)=O	.	7[16.7 µM]	.	.	.	.	.	.
Cc1cc(Cl)ccc1OCCCC(=O)N1CCCCC1	-2	.	-96	-2	2	8.6*	79*	31*
C=CCOC(=O)C1=C(C)NC(SCC(=O)Nc2nccs2)=C(C#N)C1c1ccc(Cl)cc1 (stereo not given)	-6	103*	-16	0	1	9.6*	14	8.9*
c1ccc2nc3c(nc2c1)c1ccccc1n3CCN1CCOCC1	-4	-21	-116	1	3	12*	52*	24*
Cc1cc(Br)ccc1NC(=O)CNC(=O)Cn1ncc(Cl)c(Cl)c1=O	-5	-126	-5	0	1	8.7*	1	-16
Cc1ccc(NC(=O)C2CCCN(c3ncccn3)C2)cc1F (stereo not given)	-6	-188	-73	0	1	7.6*	113*	32*
O=C(Nc1ccc2c(c1)OCCO2)C(c1ccnc2ccccc12)N1CCN(c2ccc(F)cc2)CC1 (stereo not given)	-9	-18	-24	.	.	.	.	.
O=C(NCCCN1CCOCC1)c1cc(-c2cccs2)on1	-5	.	-34	3	4	20*	113*	80*
SMILES	GalR3 antag	Env fusion inh	NR2E3 ag-1	V-ATPase pHluor	NR2E3 ag-2	FXN GAA850 act	GAA30 FXN cntr	FXN GAA850 conf
CC1(C)C2CCC(C2)C1(C)NC(=O)CNCC1CCCCC1 (stereo not given)	-9	61*	-16	2	1	10*	30*	14*
COc1ccc(S(=O)(=O)N[C@@H]2CC[C@H](CCn3cc(C(C)C)nn3)O[C@H]2CO)cc1	.	5[16.7 µM]	.	.	.	.	.	.
COc1ccc(-c2ccccc2[C@H]2[C@@H](C#N)N(C(=O)C3CCCC3)[C@@H]2CO)cc1	.	20[16.7 µM]	.	.	.	.	.	.
CC(C)(C)[C@@H]1C=C(C(=O)O)O[C@H](OCCCCO)C1	-2	8	-17	2	2	1	.	.
COc1ccccc1CNc1nc(NC(C)C)nc2ccsc12	-10	6	0	.	.	-2	.	.
C=CCSc1nc(N)c2c(C)c(C)sc2n1	-7	-101	-39	-3	-3	8.2*	55*	20*
O=C(O)Cn1cnc2c(OCc3ccccc3)ncnc21	-1	-11	-21	4	.	0	.	.
CC[C@@]1(C(=O)OC)N[C@H](CN(C)C(=O)Nc2ccc(C)cc2)[C@@H]2C(=O)N(Cc3ccccc3)C(=O)[C@@H]21	0	66*	-14	-1	.	15*	42*	14*
O=C(Cc1ccccc1)N/N=C/c1cc(Br)cc(Br)c1O	-6	9	-8	4	1	1	.	.
Cc1cccc2nc(CSc3nc4ccc([N+](=O)[O-])cc4[nH]3)c(Br)n12	-5	.	-5	-3	-1	14*	37*	17*
COc1ccc(CCNc2ccc(C(CC(N)=O)NC(=O)c3ccc(Br)cc3)cc2[N+](=O)[O-])cc1 (stereo not given)	-3	10	-36	-6	0	-1	.	.
OCc1cn(-c2ccccc2)nc1-c1ccco1	-12	-21	-24	-2	2	4	.	.
COCC#Cc1ccc2c(c1)O[C@@H](CN(C)S(=O)(=O)c1cccc(OC)c1)[C@H](C)CN([C@H](C)CO)S2(=O)=O	.	21[16.7 µM]	.	.	.	.	.	.
COC(=O)C(NC(=O)c1ccc(F)cc1)(Nc1ncc(S(=O)(=O)c2ccc([N+](=O)[O-])cc2)s1)C(F)(F)F (stereo not given)	-6	127*	-26	-5	5	9.8*	21	14*
Cc1ccc(N(O)C(=O)NCCCCNC(=O)N(O)c2ccc(C)cc2)cc1	8	-30	-38	-4	-1	7.7*	59*	21*

High-throughput results deposited in PubChem by several laboratories.
